In ChEMBL document CHEMBL4190313, “In vitro targeting of colon cancer cells using spiropyrazoline oxindoles” (Eur J Med Chem, 2017):
Activity calls are given as the source filed them. No cut-off for these calls is given here.

What was measured:
HCT-116 [1] = assay: Antiproliferative activity against human HCT116 p53+/+ cells after 72 hrs by MTS assay; format: functional, cell-based; settings: HCT-116, 72 h
In short: (§1)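 Cells allowed to adhere 24 h (1x10⁴/well), then exposed to 0.5-50 μM compound from DMSO stocks (final DMSO ≤0.8% v/v) for 72 h. Viability by MTS bio-reduction to formazan, absorbance 490 nm. IC50 from log(inhibitor) vs response (variable slope) fit, at least three independent experiments; table values mean ± SD of three experiments in duplicate.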

[2] = molecular target: T1, Tumour suppressor p53/oncoprotein Mdm2 (Homo sapiens) (UniProt P04637+Q00987); assay: Inhibition of MDM2-V2/V1-p53 (unknown origin) interaction expressed in human HCT116 p53-/- cells at 20 uM after 20 hrs by biomolecular fluorescence complementation-based flow cytometric analysis; format: cell-based
T1 sequence (P04637 whole entry, looked up): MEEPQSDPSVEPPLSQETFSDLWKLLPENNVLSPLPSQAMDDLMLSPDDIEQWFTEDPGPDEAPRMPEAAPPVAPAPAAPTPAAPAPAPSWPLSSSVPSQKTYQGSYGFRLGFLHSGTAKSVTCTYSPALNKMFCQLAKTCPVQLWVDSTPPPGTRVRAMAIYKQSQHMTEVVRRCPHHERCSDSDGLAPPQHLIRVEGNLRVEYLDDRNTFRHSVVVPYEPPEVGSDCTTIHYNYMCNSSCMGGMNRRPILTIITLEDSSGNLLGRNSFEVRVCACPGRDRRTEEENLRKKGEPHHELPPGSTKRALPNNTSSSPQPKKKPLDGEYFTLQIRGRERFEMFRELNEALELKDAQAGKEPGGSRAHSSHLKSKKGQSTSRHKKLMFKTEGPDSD
T1 sequence (Q00987 whole entry, looked up): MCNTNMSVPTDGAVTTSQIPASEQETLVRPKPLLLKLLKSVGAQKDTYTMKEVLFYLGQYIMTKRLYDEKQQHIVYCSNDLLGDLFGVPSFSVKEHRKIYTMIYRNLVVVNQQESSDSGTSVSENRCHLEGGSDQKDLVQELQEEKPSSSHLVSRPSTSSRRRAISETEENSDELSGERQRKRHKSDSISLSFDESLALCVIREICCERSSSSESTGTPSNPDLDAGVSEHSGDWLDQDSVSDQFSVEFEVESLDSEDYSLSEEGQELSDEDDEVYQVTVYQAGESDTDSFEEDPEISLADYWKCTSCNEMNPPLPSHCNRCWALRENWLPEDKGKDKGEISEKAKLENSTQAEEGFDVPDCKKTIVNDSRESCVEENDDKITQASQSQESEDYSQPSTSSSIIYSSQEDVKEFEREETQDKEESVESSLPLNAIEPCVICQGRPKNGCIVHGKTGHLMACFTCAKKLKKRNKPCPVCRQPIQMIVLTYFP
In short: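 HCT-116 p53-/- cells cotransfected with 1 µg each of V1-p53 and MDM2-V2 Venus BiFC plasmids by lipofection. Medium replaced 4-6 h later and compound added at 5, 10 or 20 μM, or DMSO, for a further 20 h. Cells detached with accutase; Venus fluorescence by flow cytometry, normalized to DMSO (100%). Mean ± SD of three independent experiments.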

[3] = molecular target: T1, Tumour suppressor p53/oncoprotein Mdm2 (Homo sapiens); assay: Inhibition of MDM2/p53 interaction in human HCT116 cells assessed as upregulation of p53 protein expression at IC50 after 72 hrs by Western blot analysis; format: cell-based
[4] = molecular target: T1, Tumour suppressor p53/oncoprotein Mdm2 (Homo sapiens); assay: Inhibition of MDM2/p53 interaction in human HCT116 cells assessed as downregulation of MDM2 protein expression at IC50 after 72 hrs by Western blot analysis; format: cell-based
HCT-116 [5] = assay: Antiproliferative activity against human HCT116 p53-/- cells after 72 hrs by MTS assay; format: functional, cell-based; settings: HCT-116, 72 h; in short: as §1
[6] = molecular target: E3 ubiquitin-protein ligase Mdm2 (Homo sapiens) (UniProt Q00987); assay: Inhibition of FAM-tagged p53-based fluorescent probe binding to human His-tagged MDM2 (1 to 118 residues) up to 400 uM after 30 mins by fluorescence polarization assay
Sequence of E3 ubiquitin-protein ligase Mdm2 (Homo sapiens) (Q00987 whole entry, looked up, the tested form may be a part): as the sequence (Q00987 whole entry, looked up) above
In short: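 Recombinant human His-tagged MDM2 (residues 1-118), final 10 nM, preincubated with 5-FAM-labelled p53-based peptidomimetic probe, final 1 nM (Kd 1.4 ± 0.3 nM). Buffer: 100 mM potassium phosphate pH 7.5, 100 μg/ml bovine γ-globulin, 0.02% sodium azide, 0.01% Triton X-100, final 4% DMSO. Incubated 30 min at room temperature with shaking; polarization read at ex 485/em 530 nm. Inhibition calculated against protein+probe and free-probe controls.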

HCT-116 [7] = assay: Cytotoxicity against human HCT116 p53+/+ cells at IC50 after 72 hrs by LDH release assay; format: functional, cell-based
In short: (§2)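 HCT-116 p53+/+ cells treated at IC50 or 2xIC50, or DMSO, for 72 h. Supernatant mixed with LDH assay substrate 10-30 min at room temperature in the dark; absorbance 490 nm, 620 nm reference. LDH release normalized to DMSO control; mean ± SEM of three independent experiments.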

HCT-116 [8] = assay: Cytotoxicity against human HCT116 p53+/+ cells at 2 times IC50 after 72 hrs by LDH release assay relative to control; format: functional; in short: as §2
HCT-116 [9] = assay: Induction of apoptosis in human HCT116 p53+/+ cells assessed as early apoptotic cells at IC50 after 72 hrs by Annexin V-FITC/7-AAD staining-based flow cytometric analysis relative to control; format: functional
In short: (§3)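 HCT-116 p53+/+ cells (5x10⁴/well) exposed at IC50 or 2xIC50, or DMSO, for 72 h. Medium and Accutase-detached cells pooled, resuspended in PBS/2% FBS, stained with Annexin V/7-AAD reagent 20 min at room temperature in the dark. Flow cytometry, at least 5000 events per sample; mean ± SD of three independent experiments.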

HCT-116 [10] = assay: Cell cycle arrest in human HCT116 p53+/+ cells assessed as accumulation at G0/G1 phase at IC50 after 24 hrs by propidium iodide staining-based flow cytometric analysis (reference value: 33.49%); format: functional
HCT-116 [11] = assay: Cell cycle arrest in human HCT116 p53+/+ cells assessed as accumulation at S phase at IC50 after 24 hrs by propidium iodide staining-based flow cytometric analysis (reference value: 37.44%); format: functional
HCT-116 [12] = assay: Cell cycle arrest in human HCT116 p53+/+ cells assessed as accumulation at G2/M phase at IC50 after 24 hrs by propidium iodide staining-based flow cytometric analysis (reference value: 29.07%); format: functional
HCT-116 [13] = assay: Cell cycle arrest in human HCT116 p53+/+ cells assessed as accumulation at G0/G1 phase at IC50 after 48 hrs by propidium iodide staining-based flow cytometric analysis (reference value: 50.48%); format: functional
HCT-116 [14] = assay: Cell cycle arrest in human HCT116 p53+/+ cells assessed as accumulation at S phase at IC50 after 48 hrs by propidium iodide staining-based flow cytometric analysis (reference value: 22.67%); format: functional
HCT-116 [15] = assay: Cell cycle arrest in human HCT116 p53+/+ cells assessed as accumulation at G2/M phase at IC50 after 48 hrs by propidium iodide staining-based flow cytometric analysis (reference value: 26.85%); format: functional
CCD-18Co [16] = assay: Cytotoxicity against human CCD-18Co cells at IC50 after 72 hrs by MTS assay; format: cell-based
CCD-18Co [17] = assay: Cytotoxicity against human CCD-18Co cells at IC80 after 72 hrs by MTS assay relative to control; format: cell-based
HCT-116 [18] = assay: Synergistic cytotoxicity against human HCT116 p53+/+ cells at IC10 to IC20 after 72 hrs in presence of 5-FU by MTS assay; format: functional, cell-based
HCT-116 [19] = assay: Synergistic cytotoxicity against human HCT116 p53+/+ cells at IC50 after 72 hrs in presence of 5-FU by MTS assay; format: functional, cell-based
HCT-116 [20] = assay: Induction of apoptosis in human HCT116 p53+/+ cells assessed as increase in early apoptotic cells at 2 times IC50 after 72 hrs by Annexin V-FITC/7-AAD staining-based flow cytometric analysis; format: functional, cell-based; in short: as §3

CC(C)(C)C1=NN(c2ccccc2)[C@]2(C(=O)Nc3cc(Br)ccc32)[C@H]1c1ccccc1
IC50 (HCT-116 [1]): > 20 µM

COc1ccc(C2=NN(c3ccccc3)[C@]3(C(=O)Nc4c(Cl)cccc43)[C@H]2c2ccccc2)cc1
IC50 (HCT-116 [1]): 15.6 µM

COc1ccc(C2=NN(c3ccccc3)[C@]3(C(=O)Nc4ccc(Cl)cc43)[C@H]2c2ccccc2)cc1
IC50 (HCT-116 [1]): 10.6 µM

COc1ccc(C2=NN(c3ccccc3)[C@]3(C(=O)Nc4cc(Br)ccc43)[C@H]2c2ccccc2)cc1
IC50 (HCT-116 [1]): 12.8 µM

O=C1Nc2cc(Cl)ccc2[C@@]12ON=C(c1ccccc1)[C@@H]2c1ccccc1
IC50 (HCT-116 [1]): 39.8 µM

CC(C)(C)C1=NN(c2ccccc2)[C@]2(C(=O)Nc3ccccc32)[C@H]1c1ccccc1
IC50 (HCT-116 [1]): > 20 µM

CC(C)(C)C1=NN(c2ccccc2)[C@]2(C(=O)Nc3ccc(Br)cc32)[C@H]1c1ccccc1
IC50 (HCT-116 [1]): > 20 µM

O=C1Nc2ccc(Br)cc2[C@]12[C@@H](c1ccccc1)C(c1ccccc1)=NN2c1ccccc1
IC50 (HCT-116 [1]): 13.1 µM
inhibition [2]: Active
inhibition [3]: Active
inhibition [4]: Active
IC50 (HCT-116 [5]): 14.2 µM
inhibition [6]: inactive
Activity (HCT-116 [7]): inactive
fold change (FC) (HCT-116 [8]): 1.5
Activity (HCT-116 [9]): 10%
Activity (HCT-116 [10]): 41.85%
Activity (HCT-116 [11]): 38.59%
Activity (HCT-116 [12]): 19.55%
Activity (HCT-116 [13]): 62%
Activity (HCT-116 [14]): 15.38%
Activity (HCT-116 [15]): 15.17%
Activity (CCD-18Co [16]): Non-Toxic
Activity (CCD-18Co [17]): 20%
Activity (HCT-116 [18]): Active
Activity (HCT-116 [19]): inactive

CC(C)(C)C1=NN(c2ccccc2)[C@]2(C(=O)Nc3cc(Cl)ccc32)[C@H]1c1ccccc1
IC50 (HCT-116 [1]): > 20 µM

CC(C)(C)C1=NN(c2ccccc2Cl)[C@]2(C(=O)Nc3ccccc32)[C@H]1c1ccccc1
IC50 (HCT-116 [1]): > 20 µM

CC(C)(C)C1=NN(c2ccccc2Cl)[C@]2(C(=O)Nc3ccc(Cl)cc32)[C@H]1c1ccccc1
IC50 (HCT-116 [1]): > 20 µM

O=C1Nc2c(Cl)cccc2[C@]12[C@@H](c1ccccc1)C(c1ccccc1)=NN2c1ccccc1
IC50 (HCT-116 [1]): 16.6 µM

O=C1Nc2ccc(Cl)cc2[C@]12[C@@H](c1ccccc1)C(c1ccccc1)=NN2c1ccccc1
IC50 (HCT-116 [1]): 11 µM

CC(C)(C)C1=NN(c2ccccc2)[C@]2(C(=O)Nc3ccc(Cl)cc32)[C@H]1c1ccccc1
IC50 (HCT-116 [1]): 17 µM

CC(C)(C)C1=NN(c2ccccc2)[C@]2(C(=O)Nc3c(Cl)cccc32)[C@H]1c1ccccc1
IC50 (HCT-116 [1]): 13.3 µM

O=C1Nc2cc(Cl)ccc2[C@]12[C@@H](c1ccccc1)C(c1ccccc1)=NN2c1ccccc1
IC50 (HCT-116 [1]): 16.7 µM

O=C1Nc2cc(Cl)c(F)cc2[C@]12[C@@H](c1ccccc1)C(c1ccccc1)=NN2c1ccccc1
IC50 (HCT-116 [1]): 12.4 µM

O=C1Nc2ccccc2[C@]12[C@@H](c1ccccc1)C(c1ccccc1)=NN2c1ccccc1
IC50 (HCT-116 [1]): > 20 µM

COc1ccc(C2=NO[C@]3(C(=O)Nc4cc(Br)ccc43)[C@H]2c2ccccc2)cc1
IC50 (HCT-116 [1]): 33.4 µM

CC(C)(C)C1=NN(c2ccccc2Cl)[C@]2(C(=O)Nc3c(Cl)cccc32)[C@H]1c1ccccc1
IC50 (HCT-116 [1]): 17.3 µM

O=C1Nc2cc(Br)ccc2[C@@]12ON=C(c1ccccc1)[C@@H]2c1ccccc1
IC50 (HCT-116 [1]): 35 µM

COc1ccc(C2=NN(c3ccccc3)[C@]3(C(=O)Nc4ccccc43)[C@H]2c2ccccc2)cc1
IC50 (HCT-116 [1]): 11.7 µM

O=C1Nc2cc(Br)ccc2[C@]12[C@@H](c1ccccc1)C(c1ccccc1)=NN2c1ccccc1
IC50 (HCT-116 [1]): 15.9 µM

COc1ccc(C2=NN(c3ccccc3)[C@]3(C(=O)Nc4cc(Cl)ccc43)[C@H]2c2cccc(Cl)c2)cc1
IC50 (HCT-116 [1]): 10.9 µM
inhibition [2]: Active
inhibition [3]: Active
inhibition [4]: Active
IC50 (HCT-116 [5]): 11.6 µM
Activity (HCT-116 [7]): inactive
fold change (FC) (HCT-116 [8]): 1.5
Activity (HCT-116 [9]): 10%
Activity (HCT-116 [20]): Active
Activity (HCT-116 [10]): 50.22%
Activity (HCT-116 [11]): 38.45%
Activity (HCT-116 [12]): 11.33%
Activity (HCT-116 [13]): 54.78%
Activity (HCT-116 [14]): 20.35%
Activity (HCT-116 [15]): 24.87%
Activity (CCD-18Co [16]): Non-Toxic
Activity (CCD-18Co [17]): 20%

CC(C)(C)C1=NN(c2ccccc2)[C@]2(C(=O)Nc3cc(Cl)ccc32)[C@H]1c1cccc(Cl)c1
IC50 (HCT-116 [1]): 18.4 µM

O=C1Nc2c(Cl)cccc2[C@]12[C@@H](c1ccccc1)C(c1ccccc1)=NN2c1ccccc1Cl
IC50 (HCT-116 [1]): > 20 µM
